Measurements published in ChEMBL document CHEMBL3120102, “Structure-based design, synthesis and biological evaluation of novel anthra[1,2-d]imidazole-6,11-dione homologues as potential antitumor agents” (2013).

How the values were obtained:
Format in all cases: functional
MDA-MB-468 = experiment: Cytotoxicity against human MDA-MB-468 cells assessed as growth inhibition after 48 hrs by SRB assay
Outline: (§1)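 NCI 60-cell-line screen, five-dose stage: each cell line exposed for 48 h to five concentrations spanning five log steps; cellular protein measured by sulforhodamine B colorimetry. A time-zero cell control and plates without drug are used to derive GI50, TGI and LC50 from log-concentration dose-response curves.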

[1] = (§2) Cytotoxicity against human Hs578T cells assessed as growth inhibition after 48 hrs by SRB assay; details: Hs-578T
Outline: (§3)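 NCI 60-cell-line five-dose screen at […]. Drug exposure was 48 h, followed by sulforhodamine B protein staining. GI50, TGI and LC50 were calculated against a time-zero control and untreated plates, with dose–response curves plotted from log10 concentration.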

Hs-578T = experiment: as §2; outline: as §3
MCF7 = experiment: Cytotoxicity against human MCF7 cells assessed as growth inhibition after 48 hrs by SRB assay; outline: as §1
DU-145 = experiment: Cytotoxicity against human DU145 cells assessed as growth inhibition after 48 hrs by SRB assay; outline: as §3
[2] = (§4) Cytotoxicity against human UO31 cells assessed as growth inhibition after 48 hrs by SRB assay; details: UO-31, 48 h
Outline: (§5)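 NCI 60-cell-line screen, two stages. Five-dose testing at […]. Cellular protein measured by sulforhodamine B colorimetry after 48 h drug exposure. A time-zero control and drug-free plates are used to derive GI50, TGI and LC50 from dose-response curves plotted as log10 concentration per cell line.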

UO-31 = experiment: as §4; outline: as §5
TK-10 = experiment: Cytotoxicity against human TK10 cells assessed as growth inhibition after 48 hrs by SRB assay; outline: as §5
ACHN = experiment: Cytotoxicity against human ACHN cells assessed as growth inhibition after 48 hrs by SRB assay; outline: as §3
786-0 = experiment: Cytotoxicity against human 786-0 cells assessed as growth inhibition after 48 hrs by SRB assay; outline: as §3
[3] = (§6) Cytotoxicity against human NCI-ADR-RES cells assessed as growth inhibition after 48 hrs by SRB assay; outline: as §1
NCI/ADR-RES = experiment: as §6; outline: as §1
OVCAR-8 = experiment: Cytotoxicity against human OVCAR8 cells assessed as growth inhibition after 48 hrs by SRB assay; outline: as §1
[4] = (§7) Cytotoxicity against human UACC257 cells assessed as growth inhibition after 48 hrs by SRB assay; details: UACC-257, 48 h; outline: as §5
UACC-257 = experiment: as §7; outline: as §5
SK-MEL-5 = experiment: Cytotoxicity against human SK-MEL-5 cells assessed as growth inhibition after 48 hrs by SRB assay; outline: as §1
SK-MEL-2 = experiment: Cytotoxicity against human SK-MEL-2 cells assessed as growth inhibition after 48 hrs by SRB assay; outline: as §1
LOX IMVI = experiment: Cytotoxicity against human LOXIMVI cells assessed as growth inhibition after 48 hrs by SRB assay; outline: as §3
U-251 = experiment: Cytotoxicity against human U251 cells assessed as growth inhibition after 48 hrs by SRB assay; outline: as §5
SF-268 = experiment: Cytotoxicity against human SF268 cells assessed as growth inhibition after 48 hrs by SRB assay; outline: as §1
SW-620 = experiment: Cytotoxicity against human SW620 cells assessed as growth inhibition after 48 hrs by SRB assay; outline: as §5
HT-29 = experiment: Cytotoxicity against human HT-29 cells assessed as growth inhibition after 48 hrs by SRB assay; outline: as §3
COLO 205 = experiment: Cytotoxicity against human COLO205 cells assessed as growth inhibition after 48 hrs by SRB assay; outline: as §3
NCI-H522 = experiment: Cytotoxicity against human NCI-H522 cells assessed as growth inhibition after 48 hrs by SRB assay; outline: as §1
[5] = (§8) Cytotoxicity against human EKVX cells assessed as growth inhibition after 48 hrs by SRB assay; outline: as §3
EKVX = experiment: as §8; outline: as §3
A549 = experiment: Cytotoxicity against human A549 cells assessed as growth inhibition after 48 hrs by SRB assay; outline: as §3
K562 = experiment: Cytotoxicity against human K562 cells assessed as growth inhibition after 48 hrs by SRB assay; outline: as §3
[6] = Cytotoxicity against human Hs578T cells assessed as cell growth at 10 uM after 48 hrs by SRB assay; details: Hs-578T, read-out: Activity
OVCAR-3 = experiment: Cytotoxicity against human OVCAR3 cells assessed as cell growth at 10 uM after 48 hrs by SRB assay; details: OVCAR-3, 48 h, read-out: Activity
Outline: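 First stage of the NCI 60 human tumour cell line screen: a single dose is tested against every line. Cell growth is read as cellular protein by sulforhodamine B colorimetry after 48 h of drug exposure, with reference to a time-zero control and to untreated plates.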

[7] = read-out: LC50 (the source's name)

CCCSc1nc2ccc3c(c2[nH]1)C(=O)c1ccccc1C3=O
3.71 µM: GI50 (SF-268; SF-268, 48 h)
3.48 µM: GI50 (OVCAR-8; OVCAR-8, 48 h)
2.69 µM: GI50 (ACHN)
7.05 µM: GI50 (U-251; U-251, 48 h)
62.7%: growth at 10 µM (OVCAR-3)
42.8 µM: TGI (ACHN)
83 µM: TGI [1]
> 100 µM: LC50 (MDA-MB-468; MDA-MB-468, 48 h) | TGI (MDA-MB-468; MDA-MB-468, 48 h) | CC50 [1, 7] | LC50 (concentration killing 50% of cells) (MCF7; MCF7, 48 h) | TGI (MCF7; MCF7, 48 h) | GI50 (DU-145; DU-145, 48 h) | TGI (DU-145; DU-145, 48 h) | CC50 (DU-145; DU-145, 48 h, read-out: LC50 (the source's name)) | LC50 [2] | LC50 (TK-10; TK-10, 48 h) | CC50 (ACHN; [7]) | LC50 (concentration causing 50% net cell kill) [3] | TGI [3] | LC50 (OVCAR-8; OVCAR-8, 48 h) | TGI (OVCAR-8; OVCAR-8, 48 h) | GI50 [4] | LC50 [4] | TGI [4] | GI50 (SK-MEL-5; SK-MEL-5, 48 h) | LC50 (concentration killing 50% of cells relative to time zero) (SK-MEL-5; SK-MEL-5, 48 h) | TGI (SK-MEL-5; SK-MEL-5, 48 h) | LC50 (50% lethal concentration) (SK-MEL-2; SK-MEL-2, 48 h) | TGI (SK-MEL-2; SK-MEL-2, 48 h) | LC50 (LOX IMVI) | TGI (LOX IMVI) | TGI (U-251; U-251, 48 h) | CC50 (U-251; U-251, 48 h, read-out: LC50 (the source's name)) | LC50 (concentration killing 50% of cells relative to time zero) (SF-268; SF-268, 48 h) | TGI (SF-268; SF-268, 48 h) | GI50 (SW-620; SW-620, 48 h) | LC50 (SW-620; SW-620, 48 h) | TGI (SW-620; SW-620, 48 h) | GI50 (HT-29; HT-29, 48 h) | TGI (HT-29; HT-29, 48 h) | CC50 (HT-29; HT-29, 48 h, read-out: LC50 (the source's name)) | GI50 (COLO 205; COLO 205, 48 h) | LC50 (COLO 205; COLO 205, 48 h) | TGI (COLO 205; COLO 205, 48 h) | TGI (NCI-H522; NCI-H522, 48 h) | CC50 (NCI-H522; NCI-H522, 48 h, read-out: LC50 (the source's name)) | LC50 [5] | TGI [5] | LC50 (concentration killing 50% of cells) (A549; A549, 48 h) | TGI (A549; A549, 48 h) | TGI (K562; K562, 48 h) | CC50 (K562; K562, 48 h, read-out: LC50 (the source's name))
2.37 µM: GI50 [3]
6.37 µM: GI50 (A549; A549, 48 h)
6.38 µM: GI50 (MDA-MB-468; MDA-MB-468, 48 h)
36.4 µM: GI50 (K562; K562, 48 h)
3.25 µM: GI50 (TK-10; TK-10, 48 h)
33.3%: growth at 10 µM [6]
2.53 µM: GI50 [2]
21.6 µM: TGI (TK-10; TK-10, 48 h)
64.9 µM: GI50 [5]
4.39 µM: TGI (786-0; 786-0, 48 h)
15.9 µM: GI50 (SK-MEL-2; SK-MEL-2, 48 h)
3.69 µM: GI50 (LOX IMVI)
3.45 µM: GI50 [1]
2.13 µM: GI50 (786-0; 786-0, 48 h)
70.2 µM: TGI [2]
57 µM: GI50 (MCF7; MCF7, 48 h)
9.04 µM: LC50 (concentration causing 50% net cell kill) (786-0; 786-0, 48 h)
11.6 µM: GI50 (NCI-H522; NCI-H522, 48 h)
active: growth inhibition (GI) (MDA-MB-468) Dose-dependent effect | growth inhibition (GI) (Hs-578T) Dose-dependent effect | growth inhibition (GI) (MCF7) Dose-dependent effect | growth inhibition (GI) (DU-145) Dose-dependent effect | growth inhibition (GI) (UO-31) Dose-dependent effect | growth inhibition (GI) (TK-10) Dose-dependent effect | growth inhibition (GI) (ACHN) Dose-dependent effect | growth inhibition (GI) (786-0) Dose-dependent effect | growth inhibition (GI) (NCI/ADR-RES) Dose-dependent effect | growth inhibition (GI) (OVCAR-8) Dose-dependent effect | growth inhibition (GI) (UACC-257) Dose-dependent effect | growth inhibition (GI) (SK-MEL-5) Dose-dependent effect | growth inhibition (GI) (SK-MEL-2) Dose-dependent effect | growth inhibition (GI) (LOX IMVI) Dose-dependent effect | growth inhibition (GI) (U-251) Dose-dependent effect | growth inhibition (GI) (SF-268) Dose-dependent effect | growth inhibition (GI) (SW-620) Dose-dependent effect | growth inhibition (GI) (HT-29) Dose-dependent effect | growth inhibition (GI) (COLO 205) Dose-dependent effect | growth inhibition (GI) (NCI-H522) Dose-dependent effect | growth inhibition (GI) (EKVX) Dose-dependent effect | growth inhibition (GI) (A549) Dose-dependent effect | growth inhibition (GI) (K562) Dose-dependent effect
